The text below walks through data of ChEMBL document CHEMBL2157965, “Structure-based design of potent Bcl-2/Bcl-xL inhibitors with strong in vivo antitumor activity” (J Med Chem, 2012).

As usually defined, the IC50 is the point on the concentration scale where inhibition reaches its midpoint. For orientation: Ki means the dissociation constant of the complex between target and ligand, obtained from inhibition or displacement.

Peptide text beside a SMILES is read from it.

One assay addresses Bcl-2-like protein 1 (Homo sapiens, UniProt Q07817). The experiment in a line: Inhibition of human N-terminal His8-tagged Bcl-XL expressed in Escherichia coli BL21(DE3) assessed as inhibition of Fluorescein-labeled BAK binding after 1 to 2 hrs by fluorescence polarization assay.
The target in assay [1] is Induced myeloid leukemia cell differentiation protein Mcl-1 (Homo sapiens, UniProt Q07820). The experiment in a line: Inhibition of human N-terminal His8-tagged Mcl1 expressed in Escherichia coli BL21(DE3) assessed as inhibition of Fluorescein-labeled BID binding after 1 to 2 hrs by fluorescence polarization assay. In general terms: Polarisation of emitted light reports the rotation of a fluorescent probe.

Assay [2] can be described thus: Inhibition of human N-terminal His6-tagged Bcl2 isoform 2 expressed in Escherichia coli BL21(DE3) assessed as inhibition of Fluorescein-labeled BIM binding after 1 to 2 hrs by fluorescence polarization assay.
Assay [3] can be described thus: Antiproliferative activity against human NCI-H146 cells after 4 days by WST8 assay. Type of assay: functional, cell-based. The settings on record: NCI-H146, 96 h. Put shortly:
(§1)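 Growth inhibition was measured as described previously. IC50 values come from growth curves.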

For the next assay, the system named is NCI-H1417. Kind of assay: Antiproliferative activity against human NCI-H1417 cells after 4 days by WST8 assay. Type of assay: functional, cell-based. The settings on record: NCI-H1417, 96 h. The method in brief:
as §1
On the technique in general: Tetrazolium dyes change colour on reduction, which living cells bring about.

The next assay has as its system NCI-H1963. Kind of assay: Antiproliferative activity against human NCI-H1963 cells after 4 days by WST8 assay. Type of assay: functional, cell-based. The settings on record: NCI-H1963, 96 h. The method in brief:
as §1

Sequence of Induced myeloid leukemia cell differentiation protein Mcl-1 (Q07820 whole entry): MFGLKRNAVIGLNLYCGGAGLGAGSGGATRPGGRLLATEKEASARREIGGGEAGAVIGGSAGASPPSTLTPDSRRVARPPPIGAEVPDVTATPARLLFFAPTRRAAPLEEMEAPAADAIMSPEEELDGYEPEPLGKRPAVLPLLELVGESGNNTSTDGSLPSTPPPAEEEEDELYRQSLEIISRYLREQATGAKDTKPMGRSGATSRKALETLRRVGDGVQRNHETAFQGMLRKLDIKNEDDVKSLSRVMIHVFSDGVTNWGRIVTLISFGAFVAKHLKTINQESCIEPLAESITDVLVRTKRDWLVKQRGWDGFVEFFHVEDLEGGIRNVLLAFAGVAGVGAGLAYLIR
Sequence of Bcl-2-like protein 1 (Q07817 whole entry): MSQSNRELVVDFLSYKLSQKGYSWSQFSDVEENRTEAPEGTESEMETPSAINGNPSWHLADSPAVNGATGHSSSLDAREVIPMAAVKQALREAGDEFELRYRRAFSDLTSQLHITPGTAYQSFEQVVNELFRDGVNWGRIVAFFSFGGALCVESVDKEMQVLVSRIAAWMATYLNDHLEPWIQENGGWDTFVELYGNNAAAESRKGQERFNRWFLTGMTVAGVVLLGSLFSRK

With `CSCC[C@H](NC(=O)[C@H](CCCN=C(N)N)NC(=O)[C@H](CCCN=C(N)N)NC(=O)[C@H](CC(C)C)NC(=O)[C@H](CCC(=O)O)NC(=O)[C@H](CCCN=C(N)N)NC(=O)CNC(=O)[C@H](Cc1ccc(O)cc1)NC(=O)[C@H](CCCN=C(N)N)NC(=O)[C@H](CCC(N)=O)NC(=O)[C@H](C)NC(=O)[C@H](C)NC(=O)[C@@H](N)Cc1c[nH]c2ccccc12)C(=O)N[C@@H](CO)C(=O)N[C@@H](CC(=O)O)C(=O)N[C@@H](CCC(=O)O)C(=O)N[C@@H](Cc1ccccc1)C(=O)N[C@H](C(=O)N[C@@H](CC(=O)O)C(=O)N[C@@H](CO)C(=O)N[C@@H](Cc1ccccc1)C(=O)N[C@@H](CCCCN)C(=O)O)C(C)C` (H-WAAQRYGRELRRMSDEFVDSFK-OH), on Bcl-2-like protein 1, the IC50 turned out to be 5 nM and the Ki is under 1 nM. In assay [1], the half-maximal inhibitory concentration (IC50) is 32000 nM.

As to `Cc1c(C(=O)NCCCN2CCN(C)CC2)c(-c2ccccc2)c(-c2ccc(Cl)cc2)n1C`, the IC50 was 103000 nM in assay [2]; 291000 nM on Bcl-2-like protein 1; over 100000 nM in assay [1]; over 10000 nM in assay [3]; over 10000 nM in the assay on NCI-H1417; over 10000 nM in the assay on NCI-H1963. Further, the values for the inhibition constant (Ki) (in assay [2]; at Bcl-2-like protein 1) were 38000 nM and 88000 nM, respectively.

For the molecule `Cc1c(C(=O)NCCCN2CCN(C)CC2)c(-c2cccc(N3CCN(c4ccc(NS(=O)(=O)c5ccc(N[C@H](CCN(C)C)CSc6ccccc6)c([N+](=O)[O-])c5)cc4)CC3)c2)c(-c2ccc(Cl)cc2)n1C`, the IC50 in assay [2] is 2 nM; in assay [1], over 10000 nM; in assay [3] it was 110 nM; in the assay with NCI-H1417, 258 nM; in the assay on NCI-H1963 it was 72 nM. The Ki is under 0.6 nM in assay [2] and 2.4 nM at Bcl-2-like protein 1.

As to `CNC(=O)c1c(-c2cccc(N3CCN(c4ccc(NS(=O)(=O)c5ccc(N[C@H](CCN(C)C)CSc6ccccc6)c([N+](=O)[O-])c5)cc4)CC3)c2)c(-c2ccc(Cl)cc2)n(C)c1C`, the concentration for half-maximal inhibition (IC50) in assay [2] stood at 5 nM; in assay [3] it was 36 nM; in the assay on NCI-H1417, 109 nM; with NCI-H1963, 30 nM. Moreover, the inhibition constant Ki is 1.1 nM in assay [2] and under 1 nM at Bcl-2-like protein 1.

In the assay on NCI-H1963, `CN1CCN(CCCNC(=O)c2c(-c3ccccc3)c(-c3ccc(Cl)cc3)cn2CC[C@H](O)CO)CC1` came in with an IC50 of over 10000 nM.

Turning to `Cc1c(C(=O)NCCCN2CCN(C)CC2)c(-c2cccc(N3CCN(c4ccc(C(=O)NS(=O)(=O)c5ccc(N[C@H](CCN(C)C)CSc6ccccc6)c([N+](=O)[O-])c5)cc4)CC3)c2)c(-c2ccc(Cl)cc2)n1C`, in assay [2], the Ki came out at 7 nM. In addition, the half-maximal inhibitory concentration (IC50) was over 100000 nM in assay [1], over 10000 nM in assay [3], over 10000 nM in the assay with NCI-H1417 and over 10000 nM with NCI-H1963.

Turning to `Cc1cc(-c2cccc(N3CCN(c4ccc(NS(=O)(=O)c5ccc(N[C@H](CCN(C)C)CSc6ccccc6)c([N+](=O)[O-])c5)cc4)CC3)c2)c(-c2ccc(Cl)cc2)n1C`, the figures for the IC50 (on Bcl-2-like protein 1; in assay [1]; in assay [3]) were 11 nM, over 10000 nM and over 10000 nM, respectively. In addition, the inhibition constant (Ki) at Bcl-2-like protein 1 turned out to be 1.2 nM.

With `CC(C)C[C@H](NC(=O)[C@H](CCCCN)NC(=O)[C@H](CC(=O)O)NC(=O)CNC(=O)[C@H](Cc1ccccc1)NC(=O)[C@H](CCCNC(=N)N)NC(=O)[C@H](CCCNC(=N)N)NC(=O)[C@H](CC(C)C)NC(=O)[C@H](CCC(N)=O)NC(=O)[C@@H](NC(=O)[C@H](C)NC(=O)[C@H](CS)NC(=O)[C@H](CCC(=O)O)NC(=O)[C@@H](NC(=O)[C@H](CCC(=O)O)NC(=O)[C@H](CC(C)C)NC(=O)[C@@H](N)CCC(=O)O)C(C)C)[C@@H](C)O)C(=O)N[C@@H](CC(N)=O)C(=O)N[C@@H](Cc1ccccc1)C(=O)N[C@@H](CCCNC(=N)N)C(=O)N[C@@H](CCC(N)=O)C(=O)N[C@@H](CCCCN)C(=O)O` (H-ELEVECATQLRRFGDKLNFRQK-OH), the IC50 came to 11000 nM at Bcl-2-like protein 1 and 37 nM in assay [1]. Moreover, the Ki on Bcl-2-like protein 1 was determined as 3400 nM.
